Measurements as given in ChEMBL document CHEMBL4689842, “EUbOPEN Chemogenomics Library wave 1” (2021).
Where “and” joins values, the source holds several entries; their conditions need not be identical. Equal values may be shown once.

Tested on: Fibroblast
Test: Multiplex assay against human fibroblast
Format: toxicity, cell-based
Outline: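 With compound added, live cells were imaged on a CQ1 microscope at 37°C and 5% CO2; staining with Hoechst33342, BioTracker Green Microtubule Cytoskeleton Dye, MitoTracker Red and Annexin V Alexa Fluor 680 had been done at seeding. The CellPathfinder machine-learning gating scheme split cells into Hoechst high-intensity objects or normal cells, normal cells into healthy, pyknosed or fragmented nuclei, and pyknosed cells into mitotic or apoptotic. The tubulin, mitochondrial-mass and membrane-permeability phenotypes are per cents of healthy-nucleus cells.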

[1] = 12 h, 1 µM, compound concentration 1 uM, replicate 1
[2] = 12 h, 1 µM, compound concentration 1 uM, replicate 2
[3] = 12 h, 10 µM, compound concentration 10 uM, replicate 1
[4] = 12 h, 10 µM, compound concentration 10 uM, replicate 2
[5] = 24 h, 1 µM, compound concentration 1 uM, replicate 1
[6] = 24 h, 1 µM, compound concentration 1 uM, replicate 2
[7] = 24 h, 10 µM, compound concentration 10 uM, replicate 1
[8] = 24 h, 10 µM, compound concentration 10 uM, replicate 2
[9] = 48 h, 10 µM, compound concentration 10 uM, replicate 1
[10] = 48 h, 10 µM, compound concentration 10 uM, replicate 2

CNC(=O)c1nn(C)c2c1C(C)(C)Cc1cnc(Nc3ccc(N4CCN(C)CC4)cc3)nc1-2 [MILCICLIB]
Population Apoptotic (%) [1]: 74% | Population Fragmented Nuclei (%) [1]: 26% | Population Healthy Nuclei (%) [1]: 59% | Population Hoechst High Intensity Objects (%) [1]: 6% | Population Membrane Permeable-Phenotype (%) [1]: 15% | Population Mitochondria Different-Phenotype (%) [1]: 7% | Population Mitotic Cells (%) [1]: 25% | Population Normal (%) [1]: 93% | Population Pyknosed Nuclei (%) [1]: 14% | Population Tubulin-Different-Phenotype (%) [1]: 30% | Total Cell Count [1]: 202 | Population Apoptotic (%) [2]: 100% | Population Fragmented Nuclei (%) [2]: 64% | Population Healthy Nuclei (%) [2]: 34% | Population Hoechst High Intensity Objects (%) [2]: 34% | Population Membrane Permeable-Phenotype (%) [2]: 13% | Population Mitochondria Different-Phenotype (%) [2]: 31% | Population Mitotic Cells (%) [2]: 0% | Population Normal (%) [2]: 65% | Population Pyknosed Nuclei (%) [2]: 1% | Population Tubulin-Different-Phenotype (%) [2]: 54% | Total Cell Count [2]: 97 | Population Apoptotic (%) [3]: 61% and 65% and 87% | Population Fragmented Nuclei (%) [3]: 29% and 25% and 26% | Population Healthy Nuclei (%) [3]: 40% and 48% and 55% | Population Hoechst High Intensity Objects (%) [3]: 11% and 12% and 13% | Population Mitochondria Different-Phenotype (%) [3]: 14% and 12% and 10% | Population Normal (%) [3]: 88% and 87% and 86% | Population Pyknosed Nuclei (%) [3]: 30% and 25% and 18% | Population Tubulin-Different-Phenotype (%) [3]: 77% and 74% and 40% | Population Apoptotic (%) [4]: 66% and 73% and 60% | Population Healthy Nuclei (%) [4]: 30% and 54% and 62% | Population Mitotic Cells (%) [4]: 33% and 26% and 40% | Population Normal (%) [4]: 70% and 90% and 97% | Total Cell Count [4]: 99 and 122 and 65 | Population Apoptotic (%) [5]: 78% | Population Fragmented Nuclei (%) [5]: 27% | Population Healthy Nuclei (%) [5]: 57% | Population Hoechst High Intensity Objects (%) [5]: 12% | Population Membrane Permeable-Phenotype (%) [5]: 7% | Population Mitochondria Different-Phenotype (%) [5]: 13% | Population Mitotic Cells (%) [5]: 21% | Population Normal (%) [5]: 87% | Population Pyknosed Nuclei (%) [5]: 14% | Population Tubulin-Different-Phenotype (%) [5]: 33% | Total Cell Count [5]: 224 | Population Apoptotic (%) [6]: 50% | Population Fragmented Nuclei (%) [6]: 60% | Population Healthy Nuclei (%) [6]: 33% | Population Hoechst High Intensity Objects (%) [6]: 33% | Population Membrane Permeable-Phenotype (%) [6]: 10% | Population Mitochondria Different-Phenotype (%) [6]: 30% | Population Mitotic Cells (%) [6]: 50% | Population Normal (%) [6]: 66% | Population Pyknosed Nuclei (%) [6]: 6% | Population Tubulin-Different-Phenotype (%) [6]: 40% | Total Cell Count [6]: 90 | Population Apoptotic (%) [7]: 84% and 46% and 60% | Population Fragmented Nuclei (%) [7]: 37% and 29% and 34% | Population Healthy Nuclei (%) [7]: 47% and 50% | Population Hoechst High Intensity Objects (%) [7]: 20% and 12% and 15% | Population Mitochondria Different-Phenotype (%) [7]: 16% and 28% and 27% | Population Normal (%) [7]: 79% and 87% and 84% | Population Pyknosed Nuclei (%) [7]: 15% and 22% | Population Tubulin-Different-Phenotype (%) [7]: 46% and 80% and 58% | Population Apoptotic (%) [8]: 50% and 66% and 86% | Population Healthy Nuclei (%) [8]: 34% and 49% and 61% | Population Hoechst High Intensity Objects (%) [8]: 18% | Population Normal (%) [8]: 81% | Population Tubulin-Different-Phenotype (%) [8]: 35% and 100% | Total Cell Count [8]: 110 and 78 and 118 | Population Apoptotic (%) [9]: 25% and 33% | Population Fragmented Nuclei (%) [9]: 45% and 39% | Population Healthy Nuclei (%) [9]: 42% and 49% | Population Hoechst High Intensity Objects (%) [9]: 15% and 19% | Population Membrane Permeable-Phenotype (%) [9]: 22% and 10% | Population Mitochondria Different-Phenotype (%) [9]: 15% and 22% | Population Mitotic Cells (%) [9]: 75% and 66% | Population Normal (%) [9]: 84% and 80% | Population Pyknosed Nuclei (%) [9]: 11% | Population Tubulin-Different-Phenotype (%) [9]: 68% and 80% | Total Cell Count [9]: 124 and 166 | Population Apoptotic (%) [10]: 66% | Population Fragmented Nuclei (%) [10]: 35% and 36% | Population Healthy Nuclei (%) [10]: 62% and 60% | Population Hoechst High Intensity Objects (%) [10]: 18% and 14% | Population Membrane Permeable-Phenotype (%) [10]: 16% and 11% | Population Mitochondria Different-Phenotype (%) [10]: 11% and 17% | Population Mitotic Cells (%) [10]: 33% | Population Normal (%) [10]: 81% and 85% | Population Pyknosed Nuclei (%) [10]: 2% | Population Tubulin-Different-Phenotype (%) [10]: 84% and 96% | Total Cell Count [10]: 169 and 170
